Experimental data: ChEMBL document CHEMBL4152256, “Structure-activity relationship of new antimalarial 1-aryl-3-susbtituted propanol derivatives: Synthesis, preliminary toxicity profiling, parasite life cycle stage studies, target exploration, and targeted delivery” (Eur J Med Chem, 2018)
The source made the active and inactive calls. The rule behind the calls is not given here.

Legend:
Plasmodium berghei [1] = experiment: Antiplasmodial activity against Plasmodium berghei ANKA infected in mouse assessed as inhibition of parasitemia at 50 mg/kg/day, po for 4 consecutive days starting from 2 hrs post infection by MSF assay relative to control; type: functional
In short: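 Swiss male mice (20 ± 2 g) infected ip with 10^7 P. berghei ANKA parasitized cells (day 0). Five per group dosed orally 2 h after infection and daily on days 0–3. Test compounds at 50 mg/kg/day in water:DMSO; chloroquine diphosphate at 3 mg/kg/day; vehicle controls. Parasitemia measured on day 4 by MSF assay; survival checked daily.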

Plasmodium berghei [2] = experiment: Antiplasmodial activity against GFP-fused Plasmodium berghei sporozoites infected in human HepG2A16 cells treated simultaneously with infection by fluorescence microscopic analysis; type: functional, organism-based
In short: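 HepG2-A16 cells (3 × 10^4/well, collagen-coated) infected with PbGFP sporozoites (5 × 10^3 to 1 × 10^4/well) and treated at the same time. Top concentration 10 µg/mL in DMEM, seven serial dilutions. Medium and compound renewed at 3 h and every 24 h. After 40 h at 37 °C: methanol fixation, anti-Plasmodium Hsp70 immunolabeling, Alexa 594 secondary, DAPI; high-content imaging.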

Plasmodium falciparum [3] = experiment: Antiplasmodial activity against Plasmodium falciparum D6 after 72 hrs by MSF assay; type: functional, organism-based; conditions: D6, 72 h
In short: (§1)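 D6 and C235 strains from the Walter Reed Army Institute of Research were tested by the Malaria SYBR Green-I fluorescence assay.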

Plasmodium falciparum [4] = experiment: Antiplasmodial activity against multidrug-resistant Plasmodium falciparum C235 after 72 hrs by MSF assay; type: functional, organism-based; conditions: C235, 72 h; in short: as §1
Plasmodium berghei [5] = experiment: Antiplasmodial activity against Plasmodium berghei ANKA infected in mouse assessed as mouse survival time at 50 mg/kg/day, po for 4 consecutive days starting from 2 hrs post infection by MSF assay; type: functional
In short: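 Swiss male mice (20 ± 2 g) infected i.p. with 10^7 P. berghei ANKA parasitized cells in 0.1 mL 0.9% saline (day 0). Oral dosing began 2 h post-infection and continued daily on days 0–3, five mice per batch. Test drugs were given at 50 mg/kg/day in water:DMSO and chloroquine diphosphate at 3 mg/kg/day; a vehicle control was included. Survival was checked daily, and parasitemia was read on day 4 by modified MSF assay.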

[6] = Genotoxicity in Salmonella typhimurium TA1535 harboring pSK1002 assessed as survival at 0.001 mg/ml in absence of Sprague-Dawley rat liver S9 fraction after by SOS/umu assay relative to control; type: toxicity, organism-based; conditions: salmonella enterica subsp. enterica serovar typhimurium, read-out: Survival
[7] = Solubility of the compound in DSPC:cholesterol:DSPE-PEG2000-Mal:DOPE-Rho lipid mixture at 250 uM; type: physicochemical
In short: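 Compound added at 250 µM drug to the initial liposome lipid mixture (10 mM total lipid); precipitation and UV-visible absorbance above 300 nm assessed after encapsulation, removal of unencapsulated material and extraction with 1% w/v SDS in RPMI-A.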

Plasmodium falciparum [8] = experiment: Binding affinity to Plasmodium falciparum GRP94 nucleotide binding domain by SPR analysis
In short: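 Purified PfHsp90 and PfGRP94 nucleotide-binding domains were amine-coupled to a CM5 chip (3000 and 7000 RU, respectively), with a blank reference surface. Seven compound concentrations (0.4 nM–1 mM) were injected in triplicate at 30 µL/min, 25 °C, in random order. Running buffer: 10 mM HEPES pH 7.4, 150 mM NaCl, 0.005% P20, 1% DMSO, 2 mM MgCl2. Kd came from double-referenced sensorgrams.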

[9] = Genotoxicity in Salmonella typhimurium TA1535 harboring pSK1002 assessed as survival at 0.008 mg/ml in absence of Sprague-Dawley rat liver S9 fraction after by SOS/umu assay relative to control; type: toxicity, organism-based; conditions: salmonella enterica subsp. enterica serovar typhimurium, read-out: Survival
[10] = Genotoxicity in Salmonella typhimurium TA1535 harboring pSK1002 assessed as survival at 0.031 mg/ml in absence of Sprague-Dawley rat liver S9 fraction after by SOS/umu assay relative to control; type: toxicity, organism-based; conditions: salmonella enterica subsp. enterica serovar typhimurium, read-out: Survival
[11] = Genotoxicity in Salmonella typhimurium TA1535 harboring pSK1002 assessed as survival at 0.004 mg/ml in absence of Sprague-Dawley rat liver S9 fraction after by SOS/umu assay relative to control; type: toxicity, organism-based; conditions: salmonella enterica subsp. enterica serovar typhimurium, read-out: Survival
[12] = Genotoxicity in Salmonella typhimurium TA1535 harboring pSK1002 assessed as survival at 0.063 mg/ml in presence of Sprague-Dawley rat liver S9 fraction after by SOS/umu assay relative to control; type: toxicity, organism-based; conditions: salmonella enterica subsp. enterica serovar typhimurium, read-out: Survival
[13] = Genotoxicity in Salmonella typhimurium TA1535 harboring pSK1002 assessed as survival at 0.031 mg/ml in presence of Sprague-Dawley rat liver S9 fraction after by SOS/umu assay relative to control; type: toxicity, organism-based; conditions: salmonella enterica subsp. enterica serovar typhimurium, read-out: Survival
[14] = Genotoxicity in Salmonella typhimurium TA1535 harboring pSK1002 assessed as survival at 0.125 mg/ml in absence of Sprague-Dawley rat liver S9 fraction after by SOS/umu assay relative to control; type: toxicity, organism-based; conditions: salmonella enterica subsp. enterica serovar typhimurium, read-out: Survival
[15] = Genotoxicity in Salmonella typhimurium TA1535 harboring pSK1002 assessed as survival at 0.25 mg/ml in absence of Sprague-Dawley rat liver S9 fraction after by SOS/umu assay relative to control; type: toxicity, organism-based; conditions: salmonella enterica subsp. enterica serovar typhimurium, read-out: Survival
[16] = Genotoxicity in Salmonella typhimurium TA1535 harboring pSK1002 assessed as umu gene induction at 0.25 mg/ml in presence of Sprague-Dawley rat liver S9 fraction after by SOS/umu assay relative to control; type: toxicity, organism-based; conditions: salmonella enterica subsp. enterica serovar typhimurium, read-out: FC
[17] = Genotoxicity in Salmonella typhimurium TA1535 harboring pSK1002 assessed as umu gene induction at 0.25 mg/ml in absence of Sprague-Dawley rat liver S9 fraction after by SOS/umu assay relative to control; type: toxicity, organism-based; conditions: salmonella enterica subsp. enterica serovar typhimurium, read-out: FC
[18] = Genotoxicity in Salmonella typhimurium TA1535 harboring pSK1002 assessed as survival at 0.25 mg/ml in presence of Sprague-Dawley rat liver S9 fraction after by SOS/umu assay relative to control; type: toxicity, organism-based; conditions: salmonella enterica subsp. enterica serovar typhimurium, read-out: Survival
[19] = Plasmodium berghei, HepG2A16, read-out: IC50

| Compound | inhibition (Plasmodium berghei [1]) | IC50 (Plasmodium berghei [2]; [19]) [µM] | IC50 (Plasmodium falciparum [3]) [µM] | IC50 (Plasmodium falciparum [4]) [µM] | MSD (Plasmodium berghei [5]) [days] | viability at 0.001 mg/ml [6] [%] | solubility [7] | Activity (Plasmodium falciparum [8]) | viability at 0.008 mg/ml [9] [%] | viability at 0.031 mg/ml [10] [%] | viability at 0.004 mg/ml [11] [%] | viability at 0.063 mg/ml [12] [%] | viability at 0.031 mg/ml [13] [%] | inhibition in vivo at 50 mg/kg/day (Plasmodium berghei [1]) [%] | viability at 0.125 mg/ml [14] [%] | IC50 (Plasmodium berghei [2]) | viability at 0.25 mg/ml [15] [%] | fold induction at 0.25 mg/ml [16] | fold induction at 0.25 mg/ml [17] | viability at 0.25 mg/ml [18] [%] |
| --- | --- | --- | --- | --- | --- | --- | --- | --- | --- | --- | --- | --- | --- | --- | --- | --- | --- | --- | --- | --- |
| OC(CCN1CCN(C(c2ccccc2)c2ccccc2)CC1)c1ccc(F)c2ccccc12 (stereo not drawn) | inactive | 5.42 | 0.1 | 0.17 | 9 | 81 | Insoluble | inactive | 80.6 | 107 | 69 | 91.9 | 95.2 | – | – | – | – | – | – | – |
| N#Cc1ccc(N2CCC(NCCC(O)c3ccc(F)c4ccccc34)CC2)c(Cl)c1 (stereo not drawn) | – | 3.41 | 0.12 | 0.17 | 10 | 130 | – | inactive | 33.7 | 42.2 | 32.2 | 82.8 | – | ≤ 50 | 79.8 | – | – | – | – | – |
| Oc1ccc(C(O)CCN2CC=C(c3ccc(F)cc3)CC2)cc1 (stereo not drawn) | – | – | – | – | – | 87.9 | – | – | 98.3 | 105 | 97.1 | 118 | 110 | – | 112 | Not Active | – | – | – | – |
| COc1ccccc1C1=CCN(CCC(O)c2ccc(F)c3ccccc23)CC1 (stereo not drawn) | – | – | 0.15 | 0.23 | – | 81.7 | Insoluble | – | 76.4 | 47.2 | 76.7 | 76 | 124 | – | 114 | Not Active | 233 | 0.2 | 0.1 | 182 |
| N#Cc1ccc(N2CCC(NCCC(O)c3ccc(F)c4ccccc34)CC2)c(C(F)(F)F)c1 (stereo in doubt; 72) | – | 2.7 | 0.08 | 0.12 | 10 | 132 | Soluble | – | 32.9 | 30.2 | 33.3 | 85.2 | 35 | 80.4 | 62.4 | – | – | – | – | – |
| OC(CCN1CCN(C(c2ccccc2)c2ccccc2)CC1)c1ccc(F)c(F)c1 (stereo not drawn) | inactive | – | – | – | 9 | 110 | Insoluble | – | 105 | 20.7 | 102 | 112 | 103 | – | 24.1 | Not Active | – | – | – | – |
| COc1ccccc1N1CCN(CCC(O)c2ccc(F)cc2)CC1 (stereo in doubt; 66) | – | – | 6.32 | 7.26 | 12 | 110 | Insoluble | – | 114 | 116 | 108 | 100 | 99.2 | 96.4 | 107 | Not Active | 98.8 | 1 | 1.1 | 90.4 |
| N#Cc1ccc(N2CCC(NCCC(O)c3ccc(F)c4ccccc34)CC2)c(Br)c1 (stereo not drawn) | – | – | 0.12 | 0.15 | 10 | 104 | – | inactive | 18.9 | 19.4 | 107 | 46.3 | 35.3 | ≤ 50 | – | – | – | – | – | – |
| COc1ccccc1N1CCN(CCC(O)c2ccc(F)c3ccccc23)CC1 (stereo not drawn) | – | – | 0.28 | 0.41 | 10 | 70.5 | Insoluble | inactive | 67.1 | 58.4 | 66.5 | 88.4 | 129 | ≤ 50 | 55.9 | Not Active | 147 | 0.4 | 0.3 | 115 |
